Source: ChEMBL document CHEMBL4028906, “Allosteric Inhibitors of SHP2 with Therapeutic Potential for Cancer Treatment” (J Med Chem, 2017)
The source made the active and inactive calls. The calls are words filed in the database; no cut-off is given here.

What was measured:
[1] = biological target: T1, Tyrosine-protein phosphatase non-receptor type 11 (Homo sapiens) (UniProt Q06124); assay: Allosteric inhibition of SHP2 PTP domain (unknown origin) expressed in Escherichia coli BL21(DE3) using DIFMUP as substrate preincubated for 20 mins followed by substrate addition measured after 20 mins by phosphatase assay
T1 sequence (whole entry): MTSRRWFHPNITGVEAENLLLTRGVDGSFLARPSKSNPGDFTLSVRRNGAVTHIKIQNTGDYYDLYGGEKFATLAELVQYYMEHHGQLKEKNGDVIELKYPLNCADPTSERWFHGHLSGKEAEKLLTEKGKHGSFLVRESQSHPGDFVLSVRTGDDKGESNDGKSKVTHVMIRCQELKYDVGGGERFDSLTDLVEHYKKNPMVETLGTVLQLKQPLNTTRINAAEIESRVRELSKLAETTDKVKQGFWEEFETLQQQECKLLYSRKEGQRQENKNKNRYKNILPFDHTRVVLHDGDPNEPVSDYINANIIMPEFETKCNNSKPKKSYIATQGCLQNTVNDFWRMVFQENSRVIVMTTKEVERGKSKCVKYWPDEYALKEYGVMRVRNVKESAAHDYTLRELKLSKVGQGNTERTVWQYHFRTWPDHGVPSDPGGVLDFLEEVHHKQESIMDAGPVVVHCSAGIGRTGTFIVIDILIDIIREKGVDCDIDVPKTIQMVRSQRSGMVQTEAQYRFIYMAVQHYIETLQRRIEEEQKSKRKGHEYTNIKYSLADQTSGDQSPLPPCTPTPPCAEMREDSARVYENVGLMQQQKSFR
Summary of the method: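 His-tagged SHP2 constructs expressed in E. coli BL21(DE3) (0.5 mM IPTG, 5 h, 30 °C) and Ni-column purified. 1.5 nM enzyme preincubated 20 min at room temperature with compound in 0.1 M sodium acetate pH 5.0. DIFMUP then added, 20 min further, fluorescence at 358/455 nm. Eight 3-fold dilutions, duplicate wells, IC50 from at least three independent experiments.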

Homo sapiens [2] = species: Homo sapiens; assay: Selectivity ratio of IC50 for TC-PTP (unknown origin) expressed in Escherichia coli BL21(DE3) to IC50 for SHP2 E76A mutant (unknown origin) expressed in Escherichia coli BL21(DE3)
Summary of the method: (§1)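 Ratio of IC50 values from one DIFMUP fluorescence assay (Ex/Em 358/455), room temperature, 0.1 M sodium acetate pH 5.0. His-tagged SHP2 E76A (1.5 nM) or counter-phosphatase purified from E. coli, preincubated 20 min with compound (eight 3-fold dilutions), then DIFMUP added for 20 min. DIFMUP was at Km for each counter-phosphatase. Duplicates; IC50 from at least three independent experiments.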

[3] = Inhibition of SHP2 N58S mutant (unknown origin); set-up: species or system Homo sapiens
[4] = biological target: T1, Tyrosine-protein phosphatase non-receptor type 11 (Homo sapiens); assay: Allosteric inhibition of SHP2 in human NCI-H661 cells assessed as downregulation of phosphorylated ERK1/2 levels at 2.5 to 20 uM after 2 hrs by Western blot analysis; assay type: cell-based
Summary of the method: (§2)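 NCI-H661 cells in 6-well plates exposed to inhibitor 2 h at 37 °C. RIPA lysates separated by SDS-PAGE, transferred to PVDF, milk-blocked, probed overnight at 4 °C for pERK1/2, ERK1/2, pAKT and AKT. Repeated at least three times.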

[5] = biological target: T1, Tyrosine-protein phosphatase non-receptor type 11 (Homo sapiens); assay: Allosteric inhibition of SHP2 in human NCI-H661 cells assessed as downregulation of phosphorylated AKT levels at 2.5 to 20 uM after 2 hrs by Western blot analysis; assay type: cell-based; summary of the method: as §2
[6] = biological target: T1, Tyrosine-protein phosphatase non-receptor type 11 (Homo sapiens); assay: Allosteric inhibition of SHP2 in human NCI-H1975 cells harboring EGFR T790M mutant assessed as downregulation of ERK1/2 phosphorylation at 10 uM after 2 hrs by DAPI-based fluorescence microscopic analysis; assay type: cell-based
Summary of the method: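 NCI-H1975 cells grown overnight on coverslips, then 10 μM inhibitor for 2 h. Fixed in 4% PFA, permeabilized with 0.4% Triton X-100, BSA-blocked. Phospho-ERK1/2 antibody applied overnight at 4 °C, fluorescent secondary 1 h at room temperature, DAPI mount, fluorescence microscopy. Repeated at least three times.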

[7] = biological target: T1, Tyrosine-protein phosphatase non-receptor type 11 (Homo sapiens); assay: Allosteric inhibition of SHP2 in human SF268 cells assessed as downregulation of YAP-mediated CTGF gene expression ay 10 to 20 uM after 2 hrs by qRT-PCR analysis; assay type: cell-based
Summary of the method: (§3)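 SF268 cells exposed to DMSO, 10 μM or 20 μM inhibitor for 2 h. RNA extracted, reverse-transcribed, and CTGF, CYR61, ANKRD1 and YAP mRNA quantified by qPCR; mean±s.d., n=3.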

MV4-11 = assay: Antitumor activity against human MV4-11 cells xenografted in BALB/c mouse assessed as tumor growth inhibition at 10 mg/kg administered qd via oral gavage measured twice weekly relative to control; assay type: functional; conditions: MV4-11, po, read-out: TGI
Summary of the method: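 Female BALB/c nude mice given subcutaneous MV4;11 cells (5×10^6, in 50% phenol red-free matrigel in PBS). Once tumours reached about 230 mm³, mice were randomised to vehicle or oral gavage once daily (10 ml/kg). Tumour volume was measured by caliper in two dimensions twice a week, along with body weight. Data given as mean±sem, with significance assessed on day 14.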

SF-268 = assay: Effect on YAP gene expression in human SF268 cells at 10 to 20 uM after 2 hrs by qRT-PCR analysis; assay type: functional, cell-based; summary of the method: as §3
K562 = assay: Antiproliferative activity against human K562 cells at 3 to 6 uM after 2 days by CellTiter-Glo assay; assay type: functional, cell-based
Summary of the method: (§4)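 3000 cells/well in 96-well plates, grown overnight, then inhibitor at indicated concentrations for 2 days (48 h). Viability by CellTiter-Glo; mean±s.d., n=3.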

KMS-11 = assay: Antiproliferative activity against human KMS11 cells at 3 to 6 uM after 2 days by CellTiter-Glo assay; assay type: functional, cell-based; summary of the method: as §4
NCI-H1975 = assay: Antiproliferative activity against human NCI-H1975 cells at 3 to 6 uM after 2 days by CellTiter-Glo assay; assay type: functional, cell-based; summary of the method: as §4
BT-474 = assay: Antiproliferative activity against human BT474 cells at 3 to 6 uM after 2 days by CellTiter-Glo assay; assay type: functional, cell-based; summary of the method: as §4
KOPN-8 = assay: Antiproliferative activity against human KOPN8 cells at 3 to 6 uM after 2 days by CellTiter-Glo assay; assay type: functional, cell-based; summary of the method: as §4
MOLT-4 = assay: Antiproliferative activity against human MOLT4 cells at 3 to 6 uM after 2 days by CellTiter-Glo assay; assay type: functional, cell-based; summary of the method: as §4
[8] = Oral bioavailability in nu/nu mouse at 10 mg/kg measured up to 24 hrs postdose by LC/MS/MS analysis; assay type: ADME, organism-based; conditions: in vivo
Summary of the method: (§5)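 Female nu/nu nude mice dosed IV via tail vein at 5 mg/kg or orally at 10 mg/kg. Blood sampled at 0.083, 0.25, 0.5, 1, 2, 4, 8 and 24 h post-dose (orbital sinus, terminal cardiac puncture; EDTA-2K). Plasma separated at 4 °C, precipitated with acetonitrile containing internal standard, quantified by LC/MS/MS.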

Homo sapiens [9] = species: Homo sapiens; assay: Selectivity ratio of IC50 for VHR (unknown origin) expressed in Escherichia coli BL21(DE3) to IC50 for SHP2 E76A mutant (unknown origin) expressed in Escherichia coli BL21(DE3); summary of the method: as §1
[10] = AUC in nu/nu nude mouse at 10 mg/kg, po measured up to 24 hrs postdose by LC/MS/MS analysis; assay type: ADME, organism-based; set-up: dose 10 mg/kg, time < 24 hr, route oral; conditions: in vivo; summary of the method: as §5

## CC1(N)CCN(c2nc(-c3ccc4cc(Br)ccc4c3)cs2)CC1
[1]
  inhibition: inactive
Homo sapiens [2]
  Ratio IC50: > 30
[3]
  IC50: 1.2 µM
[4]
  inhibition: Active
[5]
  inhibition: Active
[6]
  inhibition: Active
[7]
  inhibition: Active
MV4-11
  inhibition in vivo at 10 mg/kg: 44.6%
SF-268
  Activity: inactive
K562
  Activity: Active
KMS-11
  Activity: Active
NCI-H1975
  Activity: Active
BT-474
  Activity: Active
KOPN-8
  Activity: Active
MOLT-4
  Activity: Active
[8]
  bioavailability: 67%
Homo sapiens [9]
  Ratio IC50: > 30
[10]
  AUC at 24 h: 9.86 µM·h
